Tests used:
Assay type in all cases: in vivo, Wistar rats
[1] = test system: P-gp; experiment: Immunohistochemistry of efflux proteins in brain tissue; details: intranasal 1.25 mg/kg, 14 days, score 0-12
[2] = test system: MRP1; experiment: as above; details: intranasal 1.25 mg/kg, 14 days, score 0-12
[3] = test system: BCRP; experiment: as above; details: intranasal 1.25 mg/kg, 14 days, score 0-12
[4] = Pharmacokinetics in blood and vital organs; details: for CL/F: gavage; for AUC(0-t) / Cmax / MRT last / Tmax / half-life: male, Wistar, rat, po
Procedure, shortened: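 Male Wistar rats (200±20 g) received the test compound as an aqueous solution by gavage. Five rats were sampled at each of 11 times from 5 min to 24 h, and blood and organs were collected and weighed. Tissue homogenates (1% perchloric acid) and plasma (6% perchloric acid) were deproteinized, extracted into ethyl acetate at pH 11.8, and analysed by HPLC at 308 nm. Mean±SD, n=5.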

[5] = nasal NEs vs gavage HupA aqueous solution

CL/F ([4]; Brain): 42.63 ± 7.93 mL·h
CL/F ([4]; Heart): 7.26 ± 0.05 mL·h
CL/F ([4]; Kidney): 0.91 ± 0.02 mL·h
CL/F ([4]; Liver): 2.88 ± 0.15 mL·h
CL/F ([4]; Lung): 4.03 ± 0.09 mL·h
CL/F ([4]; Plasma): 9.88 ± 0.89 mL·h
CL/F ([4]; Spleen): 2.45 ± 0.03 mL·h
AUC(0-t) ([4]; brain): 28.6 ± 5.72 ng·h/mL
Cmax ([4]; brain): 15 ± 4.25 ng/mL
MRT last ([4]; brain): 1.49 ± 0.12 h
Tmax ([4]; brain): 0.5 h
half-life ([4]; brain): 1.27 ± 0.16 h
AUC(0-t) ([4]; heart): 163 ± 5.85 ng·h/mL
Cmax ([4]; heart): 163 ± 7.33 ng/mL
MRT last ([4]; heart): 1.6 ± 0.05 h
Tmax ([4]; heart): 0.5 h
half-life ([4]; heart): 2.21 ± 0.68 h
AUC(0-t) ([4]; kidney): 1350 ± 33.3 ng·h/mL
Cmax ([4]; kidney): 567 ± 40.6 ng/mL
MRT last ([4]; kidney): 2.78 ± 0.05 h
Tmax ([4]; kidney): 1 h
half-life ([4]; kidney): 2.1 ± 0.1 h
AUC(0-t) ([4]; liver): 424 ± 22.9 ng·h/mL
Cmax ([4]; liver): 256 ± 8.27 ng/mL
MRT last ([4]; liver): 1.95 ± 0.04 h
Tmax ([4]; liver): 0.5 h
AUC(0-t) ([4]; lung): 288 ± 13 ng·h/mL
Cmax ([4]; lung): 173 ± 14.1 ng/mL
MRT last ([4]; lung): 2.28 ± 0.06 h
Tmax ([4]; lung): 1 h
half-life ([4]; lung): 2.49 ± 0.13 h
AUC(0-t) ([4]; plasma): 119 ± 10.1 ng·h/mL
Cmax ([4]; plasma): 109 ± 8.99 ng/mL
MRT last ([4]; plasma): 1.31 ± 0.12 h
Tmax ([4]; plasma): 0.5 h
half-life ([4]; plasma): 1.77 ± 0.83 h
AUC(0-t) ([4]; spleen): 485 ± 5.11 ng·h/mL
Cmax ([4]; spleen): 195 ± 4.58 ng/mL
MRT last ([4]; spleen): 2.03 ± 0.06 h
Tmax ([4]; spleen): 1 h
Structure (SMILES): C/C=C1\[C@H]2C=C(C)C[C@]1(N)c1ccc(=O)[nH]c1C2 [HupA Solution, huperzine A]
P-gp protein expression (immunoreactive score) [1]: higher in the HupA aqueous solution group than in the blank control group
MRP1 protein expression (immunoreactive score) [2]: higher in the HupA aqueous solution group than in the blank control group
BCRP protein expression (immunoreactive score) [3]: higher in the HupA aqueous solution group than in the blank control group
Concentration (C) of the drug in brain tissue at the same time point (order) [4, 5]: CLf-HupA-NE>CHupA-NE>CHupA aqueous solution
Duration of action in the brain (T) (order) [4, 5]: TLf-HupA-NE>THupA-NE>THupA aqueous solution
